The text below walks through data of ChEMBL document CHEMBL4043061, “Potent, Selective, Allosteric Inhibition of Human Plasmin by Sulfated Non-Saccharide Glycosaminoglycan Mimetics” (J Med Chem, 2017).

Bounds are passed on as bounds.

For orientation: IC50 means the midpoint of a concentration-inhibition curve. The low end stands for higher potency, the high end for lower potency. In general, Kd refers to the equilibrium constant for the complex coming apart.

Experiment [1] concerns the target T1, Plasminogen (Homo sapiens, UniProt P00747). Description: Allosteric inhibition of full length human plasmin by using chromogenic substrate spectrozyme PL preincubated for 5 mins followed by substrate addition by spectrophotometric method. Summed up:
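Inhibitor added from 0–20 mM aqueous stocks, or vehicle. After 5 min, Spectrozyme PL added (1 mM stock). Residual activity taken from initial rate of A405 rise. Logistic fit gives IC50, efficacy and Hill slope.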

The target of experiment [2] is T1, Plasminogen. The experiment in a line: Binding affinity to human plasmin assessed as loss of intrinsic tryptophan fluorescence at 250 uM by spectrofluorometric method.
In a further experiment the target is Coagulation factor X (Homo sapiens, UniProt P00742). Description: Inhibition of human F10a by using chromogenic substrate spectrozyme F10a preincubated for 5 mins followed by substrate addition by spectrophotometric method. The method in brief:
(§1)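 Tris-HCl pH 7.4 buffer (100 mM NaCl, 2.5 mM CaCl2, 0.1% PEG8000, 0.02% Tween80) at 37 °C; factor IXa buffer also held 33% ethylene glycol. Final enzyme: factor Xa 1.09 nM, XIa 0.75 nM, XIIa 10 nM, IXa 250 nM, trypsin 0.145 µg/mL, chymotrypsin […]. Inhibitor from 0–20 mM stock, 5 min preincubation, then substrate. Initial A405 rate, sigmoidal dose–response fit.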

Another experiment addresses Coagulation factor XI (Homo sapiens, UniProt P03951). The experiment in a line: Inhibition of human F11a by using chromogenic substrate S-2366 preincubated for 5 mins followed by substrate addition by spectrophotometric method. The method in brief:
as §1

Another experiment concerns the target Prothrombin (Homo sapiens, UniProt P00734). The experiment in a line: Inhibition of human thrombin by using chromogenic substrate spectrozyme TH preincubated for 5 mins followed by substrate addition by spectrophotometric method. The method in brief:
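Thrombin at 6 nM final, 25 °C, in 20 mM Tris-HCl pH 7.4 with 100 mM NaCl, 2.5 mM CaCl2, 0.1% PEG8000, 0.02% Tween80. Inhibitor (0–20 mM stock) or vehicle preincubated 5 min with enzyme. Spectrozyme TH added (1.0 mM stock). Residual activity read as initial rate of A405 increase and fitted to a sigmoidal dose–response curve.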

Experiment [3] is described as follows: Inhibition of human chymotrypsin using chromogenic substrate spectrozyme Cty preincubated for 5 mins followed by substrate addition by spectrophotometric method. The method in brief: as §1
In the next experiment the target is Coagulation factor IX (Homo sapiens, UniProt P00740). The experiment in a line: Inhibition of human F9a by using chromogenic substrate spectrozyme F9a preincubated for 5 mins followed by substrate addition by spectrophotometric method.
Experiment [4] in a line: Inhibition of human trypsin using chromogenic substrate SS-2222 preincubated for 5 mins followed by substrate addition by spectrophotometric method. The method in brief:
as §1

In the next experiment the target is T2, Coagulation factor XII (Homo sapiens, UniProt P00748).
T2 sequence (P00748 whole entry): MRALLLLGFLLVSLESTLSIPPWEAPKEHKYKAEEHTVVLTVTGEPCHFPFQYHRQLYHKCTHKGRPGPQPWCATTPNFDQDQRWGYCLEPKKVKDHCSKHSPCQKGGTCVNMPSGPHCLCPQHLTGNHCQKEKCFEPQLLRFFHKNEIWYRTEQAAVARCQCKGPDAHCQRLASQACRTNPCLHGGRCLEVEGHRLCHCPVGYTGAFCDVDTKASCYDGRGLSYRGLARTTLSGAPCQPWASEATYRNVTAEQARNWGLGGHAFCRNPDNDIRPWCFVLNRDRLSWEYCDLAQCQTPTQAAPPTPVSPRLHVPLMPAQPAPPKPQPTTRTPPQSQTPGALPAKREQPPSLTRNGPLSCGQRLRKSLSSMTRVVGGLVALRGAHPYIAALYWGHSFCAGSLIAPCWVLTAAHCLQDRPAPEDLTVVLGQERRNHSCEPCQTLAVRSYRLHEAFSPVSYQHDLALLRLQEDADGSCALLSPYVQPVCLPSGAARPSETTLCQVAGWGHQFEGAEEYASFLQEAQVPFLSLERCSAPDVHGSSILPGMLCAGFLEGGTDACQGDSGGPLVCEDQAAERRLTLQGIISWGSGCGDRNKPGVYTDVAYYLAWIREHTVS
The experiment in a line: Inhibition of human F12a by using chromogenic substrate spectrozyme F12a preincubated for 5 mins followed by substrate addition by spectrophotometric method.

Experiment [5] has as its target T1, Plasminogen. The experiment in a line: Binding affinity to human dansyl-EGR-chloromethylketone-plasmin complex assessed as loss of intrinsic tryptophan fluorescence by spectrofluorometric method.

T1 sequence (P00747 97-580 limits assumed): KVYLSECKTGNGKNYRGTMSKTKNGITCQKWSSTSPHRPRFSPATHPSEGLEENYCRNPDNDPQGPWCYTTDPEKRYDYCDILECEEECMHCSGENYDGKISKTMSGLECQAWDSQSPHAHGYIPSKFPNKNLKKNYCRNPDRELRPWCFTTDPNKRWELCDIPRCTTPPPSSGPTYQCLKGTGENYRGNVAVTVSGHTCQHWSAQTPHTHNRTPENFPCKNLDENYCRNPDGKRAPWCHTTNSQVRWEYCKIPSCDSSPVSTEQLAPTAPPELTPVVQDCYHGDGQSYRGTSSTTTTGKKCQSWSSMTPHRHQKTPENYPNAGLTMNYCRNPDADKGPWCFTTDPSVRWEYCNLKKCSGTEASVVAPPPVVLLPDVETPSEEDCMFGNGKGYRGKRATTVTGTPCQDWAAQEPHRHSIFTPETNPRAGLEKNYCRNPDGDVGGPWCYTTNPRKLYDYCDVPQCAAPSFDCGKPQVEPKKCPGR
T1 sequence (P00747 581-810 limits assumed): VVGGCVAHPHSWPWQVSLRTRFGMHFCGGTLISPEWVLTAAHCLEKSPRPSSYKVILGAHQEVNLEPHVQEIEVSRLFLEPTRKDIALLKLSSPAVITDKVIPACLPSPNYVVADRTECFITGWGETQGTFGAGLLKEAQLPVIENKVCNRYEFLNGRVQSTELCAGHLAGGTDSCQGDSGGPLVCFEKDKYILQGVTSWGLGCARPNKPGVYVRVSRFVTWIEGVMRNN
Sequence of Coagulation factor XI (P03951 19-387 limits assumed): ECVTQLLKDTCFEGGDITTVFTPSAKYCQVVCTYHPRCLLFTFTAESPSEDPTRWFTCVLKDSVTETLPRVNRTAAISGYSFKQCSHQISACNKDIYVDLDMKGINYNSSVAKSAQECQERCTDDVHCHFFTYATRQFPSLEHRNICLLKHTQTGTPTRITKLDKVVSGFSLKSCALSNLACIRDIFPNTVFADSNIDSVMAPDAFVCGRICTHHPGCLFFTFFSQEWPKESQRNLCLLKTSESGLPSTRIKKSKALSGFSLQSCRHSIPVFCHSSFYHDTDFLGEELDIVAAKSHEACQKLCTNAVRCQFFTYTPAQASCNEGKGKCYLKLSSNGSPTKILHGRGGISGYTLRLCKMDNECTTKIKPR
Sequence of Coagulation factor XI (P03951 388-625 limits assumed): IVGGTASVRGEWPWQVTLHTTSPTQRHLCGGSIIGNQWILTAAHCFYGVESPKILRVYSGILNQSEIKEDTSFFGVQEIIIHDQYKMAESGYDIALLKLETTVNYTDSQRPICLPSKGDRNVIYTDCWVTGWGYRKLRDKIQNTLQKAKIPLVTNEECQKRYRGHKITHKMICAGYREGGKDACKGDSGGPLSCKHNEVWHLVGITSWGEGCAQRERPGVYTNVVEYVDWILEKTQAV
Sequence of Coagulation factor X (P00742 41-179 limits assumed): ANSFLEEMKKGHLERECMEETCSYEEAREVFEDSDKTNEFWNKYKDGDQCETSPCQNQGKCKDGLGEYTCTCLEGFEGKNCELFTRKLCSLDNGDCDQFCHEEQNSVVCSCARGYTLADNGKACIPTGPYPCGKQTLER
Sequence of Coagulation factor X (P00742 235-488 limits assumed): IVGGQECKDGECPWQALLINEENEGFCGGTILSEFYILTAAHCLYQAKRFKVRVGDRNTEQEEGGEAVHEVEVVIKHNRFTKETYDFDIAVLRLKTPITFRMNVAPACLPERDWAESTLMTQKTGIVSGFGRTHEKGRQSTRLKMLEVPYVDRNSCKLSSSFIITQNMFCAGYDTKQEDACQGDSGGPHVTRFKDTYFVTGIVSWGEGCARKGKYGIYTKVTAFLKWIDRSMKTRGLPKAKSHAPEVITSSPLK
Sequence of Coagulation factor IX (P00740 47-191 limits assumed): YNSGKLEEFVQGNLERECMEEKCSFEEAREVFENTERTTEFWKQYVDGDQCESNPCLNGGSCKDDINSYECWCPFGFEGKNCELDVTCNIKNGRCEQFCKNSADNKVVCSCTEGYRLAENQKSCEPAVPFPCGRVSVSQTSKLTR
Sequence of Coagulation factor IX (P00740 227-461 limits assumed): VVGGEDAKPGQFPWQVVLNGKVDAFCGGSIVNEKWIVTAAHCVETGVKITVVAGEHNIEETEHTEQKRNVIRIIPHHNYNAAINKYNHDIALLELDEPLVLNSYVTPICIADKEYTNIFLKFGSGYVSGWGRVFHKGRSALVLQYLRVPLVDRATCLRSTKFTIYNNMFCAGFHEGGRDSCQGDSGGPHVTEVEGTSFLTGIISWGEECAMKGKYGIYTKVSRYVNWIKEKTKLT

Turning to `O=c1cc(-c2ccc(OS(=O)(=O)O)cc2)oc2cc(OS(=O)(=O)O)cc(OCCCCOc3cc(OS(=O)(=O)O)cc4oc(-c5ccc(OS(=O)(=O)O)cc5)cc(=O)c34)c12`, the IC50 on Plasminogen [1] worked out at 282 µM. For `O=c1cc(-c2ccc(OS(=O)(=O)O)cc2)oc2cc(OS(=O)(=O)O)cc(OC/C=C/COc3cc(OS(=O)(=O)O)cc4oc(-c5ccc(OS(=O)(=O)O)cc5)cc(=O)c34)c12`, at Plasminogen [2], the equilibrium dissociation constant (Kd) is 3.6 µM. The compound also showed a half-maximal inhibitory concentration (IC50) against Plasminogen [1] of 121 µM.

Consider `O=c1c(O)c(-c2ccc(O)c(O)c2)oc2cc(O)cc(OCc3ccc(COc4cc(O)cc5oc(-c6ccc(O)c(O)c6)c(O)c(=O)c45)cc3)c12`, for which the half-maximal inhibitory concentration (IC50) on Coagulation factor X worked out at 212 µM; against Coagulation factor XI, 208 µM; against Prothrombin, 267 µM; against Plasminogen [1], 116 µM.

For `O=c1cc(-c2ccc(OS(=O)(=O)O)cc2)oc2cc(OS(=O)(=O)O)cc(OCc3ccc(-c4ccc(COc5cc(OS(=O)(=O)O)cc6oc(-c7ccc(OS(=O)(=O)O)cc7)cc(=O)c56)cc4)cc3)c12`, the 50% inhibitory concentration (IC50) at Plasminogen [1] was 47 µM. `O=c1c(OS(=O)(=O)O)c(-c2ccc(OS(=O)(=O)O)c(OS(=O)(=O)O)c2)oc2cc(OS(=O)(=O)O)cc(OCc3cccc(COc4cc(OS(=O)(=O)O)cc5oc(-c6ccc(OS(=O)(=O)O)c(OS(=O)(=O)O)c6)c(OS(=O)(=O)O)c(=O)c45)n3)c12` came in with an IC50 against Plasminogen [1] of 231 µM. Still for that read-out and setting: under `O=c1c(OS(=O)(=O)O)c(-c2ccc(OS(=O)(=O)O)c(OS(=O)(=O)O)c2)oc2cc(OS(=O)(=O)O)cc(OCc3cccc(COc4cc(OS(=O)(=O)O)cc5oc(-c6ccc(OS(=O)(=O)O)c(OS(=O)(=O)O)c6)c(OS(=O)(=O)O)c(=O)c45)c3)c12` stands 73 µM; under `O=c1cc(-c2ccc(OS(=O)(=O)O)cc2)oc2cc(OS(=O)(=O)O)cc(OCc3cccc(COc4cc(OS(=O)(=O)O)cc5oc(-c6ccc(OS(=O)(=O)O)cc6)cc(=O)c45)c3)c12`, 34 µM. Take `O=c1c(OS(=O)(=O)O)c(-c2ccc(OS(=O)(=O)O)c(OS(=O)(=O)O)c2)oc2cc(OS(=O)(=O)O)cc(OCc3ccc(COc4cc(OS(=O)(=O)O)cc5oc(-c6ccc(OS(=O)(=O)O)c(OS(=O)(=O)O)c6)c(OS(=O)(=O)O)c(=O)c45)cc3)c12`: the concentration for half-maximal inhibition (IC50) against Coagulation factor X is 505 µM; at Coagulation factor XI, 180 µM; in experiment [3], 196 µM; against Coagulation factor IX it was > 2000 µM; against Prothrombin, 156 µM; in experiment [4], > 440 µM. The IC50 against Coagulation factor XII was > 1000 µM. The compound `O=c1cc(-c2ccc(OS(=O)(=O)O)cc2)oc2cc(OS(=O)(=O)O)cc(OCCOc3cc(OS(=O)(=O)O)cc4oc(-c5ccc(OS(=O)(=O)O)cc5)cc(=O)c34)c12` had an IC50 against Plasminogen [1] of 71 µM.

`O=c1cc(-c2ccc(OS(=O)(=O)O)cc2)oc2cc(OS(=O)(=O)O)cc(OCc3ccc(COc4cc(OS(=O)(=O)O)cc5oc(-c6ccc(OS(=O)(=O)O)c(OS(=O)(=O)O)c6)c(OS(=O)(=O)O)c(=O)c45)cc3)c12`: the IC50 against Plasminogen [1] was determined as 14 µM. Still for that read-out and setting: under `O=c1cc(-c2ccc(OS(=O)(=O)O)cc2)oc2cc(OS(=O)(=O)O)cc(OCCCOc3cc(OS(=O)(=O)O)cc4oc(-c5ccc(OS(=O)(=O)O)cc5)cc(=O)c34)c12` stands > 1000 µM; under `O=c1cc(-c2ccc(OS(=O)(=O)O)cc2)oc2cc(OS(=O)(=O)O)cc(OCc3ccc(COc4cc(OS(=O)(=O)O)cc5oc(-c6ccc(OS(=O)(=O)O)cc6)cc(=O)c45)cc3)c12`, 34 µM. For the compound `Cc1cc(COc2cc(OS(=O)(=O)O)cc3oc(-c4ccc(OS(=O)(=O)O)cc4)cc(=O)c23)c(C)cc1COc1cc(OS(=O)(=O)O)cc2oc(-c3ccc(OS(=O)(=O)O)cc3)cc(=O)c12`, the dissociation constant Kd on Plasminogen [5] stood at 5.4 µM; on Plasminogen [2], 1.9 µM. This compound gave a half-inhibitory concentration (IC50) against Plasminogen [1] of 20 µM. On Plasminogen [1], `O=c1c(OS(=O)(=O)O)c(-c2ccc(OS(=O)(=O)O)c(OS(=O)(=O)O)c2)oc2cc(OS(=O)(=O)O)cc(OCc3ccc(-c4ccc(COc5cc(OS(=O)(=O)O)cc6oc(-c7ccc(OS(=O)(=O)O)c(OS(=O)(=O)O)c7)c(OS(=O)(=O)O)c(=O)c56)cc4)cc3)c12` yielded a half-maximal inhibitory concentration (IC50) of 37 µM. Regarding `Cc1cc(COc2cc(OS(=O)(=O)O)cc3oc(-c4ccc(OS(=O)(=O)O)c(OS(=O)(=O)O)c4)c(OS(=O)(=O)O)c(=O)c23)c(C)cc1COc1cc(OS(=O)(=O)O)cc2oc(-c3ccc(OS(=O)(=O)O)c(OS(=O)(=O)O)c3)c(OS(=O)(=O)O)c(=O)c12`, on Plasminogen [2], the dissociation constant Kd was 1 µM. This compound also had an IC50 against Plasminogen [1] of 6.5 µM. Consider `O=c1cc(-c2ccc(OS(=O)(=O)O)cc2)oc2cc(OS(=O)(=O)O)cc(OCc3cccc(COc4cc(OS(=O)(=O)O)cc5oc(-c6ccc(OS(=O)(=O)O)cc6)cc(=O)c45)n3)c12`, for which the half-maximal inhibitory concentration (IC50) against Plasminogen [1] turned out to be 42 µM.
